Compounds with a hit are over-represented: about 2.7% of the library has one in this group of screens.
BB579 growth dn = yeast BB579 growth reduction in restrictive medium; 140,000 tested, 0.51% active; S. cerevisiae BB579 growth, OD615, 48 h; inhibition, % at 10 µM;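 active = inhibition above a set limit, 3 SD over the mean compound inhibition, cut at about 44% in these data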
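controls = amphotericin B 10 µg/mL, positive | assay system = DeaD yeast strain BB579 | schedule = 48 h compound exposure at 30 °C after 4 h preincubation | detection = OD615 turbidity measurement | medium = restrictive CSMM-D medium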
SDO1 yeast rescue = restores growth of sdo1-depleted yeast. S. cerevisiae sdo1-depleted JHY4D growth rescue, OD600 30 h; hits give high values; pdr5 snq2 efflux-pump mutant strain. z-score at 10 µM. 140,000 tested, 0.21% active. AID 817;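 active = z-score above 3 at both the 24 hr and the 30 hr optical density reads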;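 also: z-score against mean and SD of all compound wells on the same plate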
RAM network inh = inhibitors of the yeast RAM network. 190,000 tested, 1.8% active. inhibition, % at 50 µM. S. cerevisiae dse1pr::URA3 reporter, 5-FOA growth OD615, 2 d; analog-sensitive cbk1-as2 kinase mutant strain;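 active = inhibition above a set limit, 3 SD over mean compound inhibition, cut at about 8.4% in these data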;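 also: 0% = DMSO-only wells with no growth and 100% = 10 µM 1-NA-PP1 full growth; inhibition rescues growth on 5-FOA so higher OD means more RAM inhibition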
Yeast lifespan up = yeast lifespan extension; S. cerevisiae growth with nicotinamide, OD615; deaD strain in restrictive glucose medium; inhibition of the nicotinamide effect, % at 10 µM; 130,000 tested, 0.68% active; AID 775;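 active = inhibition above a set limit, placed 3 SD over the median of all compounds, cut at about 26% in these data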;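 also: 0% = nicotinamide-treated wells and 100% = cells grown without nicotinamide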
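assay system = DeaD-strain S. cerevisiae | measured by = absorbance at 615 nm | probe or stimulus = nicotinamide 1.5 mM | buffer or medium = CSMM-D glucose medium, restrictive | times = 48 h at 30 °C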
Numbers without * were called inactive; . = no result given; [ ] = remark or other dose.

SMILES	BB579 growth dn	SDO1 yeast rescue	RAM network inh	Yeast lifespan up
COc1ccccc1N(CC(O)COc1ccccc1C)S(=O)(=O)c1ccccc1 (stereo not drawn)	-70	-0.88	9.7*	11
CCc1ccc(C(CC(=O)c2ccc(Cl)cc2)C(=O)O)cc1 (stereo not drawn)	-69	1	3	31*
COc1cccc(-c2nc(C(N)=O)c3[nH]c(=O)n(-c4cccc(Cl)c4)c3n2)c1OC	-33	-0.15	11*	-1
O=c1c(-c2nnc(SCc3ccc(Cl)cc3)o2)cccn1Cc1ccccc1	-98	-1.3	6	6
COc1cc(NC(=S)NC(=O)c2ccco2)ccc1NC(=O)C(C)C	.	.	5	.
CN(C)/C=N/c1ncc(-c2ncc(C(F)(F)F)cc2Cl)cn1	.	.	1	.
COc1cccc(NC(=O)CSc2nc3c(c(-c4ccco4)c2C#N)CCCC3)c1	-16	0.41	9.2*	-5
C/C(=N\NC(=O)c1cccc(Cl)c1)C1C(=O)c2ccccc2C1=O	-40	2.1	5	43*
Cc1noc(C)c1C(=O)OCC(=O)Nc1cc(Cl)ccc1Oc1ccccc1	-65	0.98	11*	-1
Cc1oc(C)c2c(=O)ccc3c(c12)OC(N)=C(C#N)C3c1ccccc1 (stereo not drawn)	-7	-1.4	1	4
Fc1ccccc1N1CCN(CCCNc2ccc3nncn3n2)CC1	-15	0.66	2	27*
COc1cc(OC)nc(-n2ncc(Br)c(Br)c2=O)n1	-25	-0.72	2	38*
N#Cc1ccc(NC(=S)NCCN2CCOCC2)cc1	.	.	1	.
CCN(CC)S(=O)(=O)c1ccc(-c2nnc(SCC(=O)Nc3ccc(OC)cc3)o2)cc1	10	-1.9	0	.
O=c1c2c(-c3ccccc3)csc2nc2n1CCC2	-15	1.4	5	-17
CCOC(=O)c1c(-c2cccs2)csc1NC(=O)c1ccncc1	-43	0.34	9.6*	5
CC(C)OCCCNC(=S)Nc1ccc(S(N)(=O)=O)cc1	3	0.24	0	7
COC(=O)CSc1nc(N)c(C#N)c(-c2ccco2)c1C#N	-14	0.26	4	-9
CC(=O)Nc1ccc(C(=O)CSc2nnc(-c3ccc(O)cc3)n2CC2CCCO2)cc1 (stereo not drawn)	-23	-0.26	1	64*
OCc1ccnc2c(O)cccc12	54*	-0.54	-1	-14
COc1ccc(CNC(=O)COC(=O)CCCOc2ccc(Cl)cc2Cl)cc1	-15	-0.02	9.6*	-3
CCOC(=O)C1=C(C)N(CCCCCC(=O)O)C(=O)NC1c1ccccc1Cl (stereo not drawn)	-27	0.58	4	0
COC(=O)c1cc(-c2ccccc2)c2c(=O)n(C)c(=O)n(C)c2n1	.	.	0	.
COC(=O)CSc1nn(-c2ccc(F)cc2)c(=S)s1	.	.	2	.
CN(Cc1ccccc1)C(=O)CSc1nc2ccccc2c(=O)n1Cc1ccco1	-33	-1.8	9.2*	0
SMILES	BB579 growth dn	SDO1 yeast rescue	RAM network inh	Yeast lifespan up
O=C(O)CC(NC(=O)CCC1CCCCC1)c1cc([N+](=O)[O-])ccc1Cl (stereo not drawn)	.	.	2	.
O=C(Nc1nc(-c2ccccc2)cs1)C1COc2ccccc2O1 (stereo not drawn)	-14	-1.8	4	-15
O=C(O/N=C/C1=C(Cl)c2ccccc2CC1)c1ccc(F)cc1	-14	-0.21	9.5*	8
Cc1sc2nc(CN3CCOCC3)[nH]c(=S)c2c1C	.	.	1	.
O=C(CSc1nnc(CN2CCOCC2)n1-c1ccc(Cl)cc1)Nc1cc(Cl)ccc1O	-45	0.31	11*	6
COc1ccc(N2C(=O)N(Cc3ccc(C)cc3)c3ccccc3S2(=O)=O)cc1	.	.	5	.
Cc1ccc(S(=O)(=O)/C(C#N)=C/c2ccccc2OCc2ccccc2)cc1	-27	0.8	8.6*	20
O=C(Nc1ccccc1C(F)(F)F)c1cc(S(=O)(=O)N2CCC3(CC2)OCCO3)ccc1F	-38	-1.2	3	-5
O=C(/C=C/c1ccccc1)Nc1ncn[nH]1	-22	0.69	-1	36*
CCOC(=O)COc1ccc(S(=O)(=O)N2CCN(c3ccccc3)CC2)cc1	-47	-0.67	2	9
COc1ccc(-c2nncnn2)cc1	79*	-2.5	-2	.
COc1ccc(CCNC(=O)COc2ccc(S(=O)(=O)NC3CCCCC3)cc2Cl)cc1	-31	0.58	10*	0
CCCC(=O)NC(=S)Nc1cccc(Cl)c1N1CCCCC1	-26	-1	8.7*	2
O=C(CCn1nnc2ccccc21)NNC(=O)C1CCCCC1	.	.	0	.
CCOC(=O)c1nn(-c2ccccc2C)c2nc(Nc3ccccc3)cc(=O)n12	-7	-1.2	8.4*	2
C[C@H](NC(=O)c1nc[nH]c1C(=O)N[C@@H](Cc1ccccc1)C(=O)OCc1ccccc1)c1ccccc1	.	.	8.6*	.
CC1=C(C(=O)OCc2ccccc2)C(c2cccc([N+](=O)[O-])c2)NC(=O)N1CCCCCC(=O)O (stereo not drawn)	-54	0.43	11*	10
COn1c(SCc2ccc(C)cc2C)nc2ccccc2c1=O	-10	-0.81	9.2*	-17
CCC1CC(C)(C(=O)Nc2ccc(S(N)(=O)=O)cc2)OC1=O (stereo not drawn)	-8	0.12	1	49*
Cc1cc(C)n(CCCN2C(=O)c3cccc4cccc(c34)C2=O)n1	.	.	2	.
O=[N+]([O-])c1ccc(NCCNCCOc2nonc2-c2ccccc2)c([N+](=O)[O-])c1	.	.	2	.
Cc1onc(-c2ccccc2)c1C(=O)OCC(=O)NCc1ccc(F)cc1	.	.	8.5*	.
CCCn1[nH]cc(SC)c(=O)c1=O	2	0.87	-1	42*
CCOC(=O)c1sc2nccc(OC)c2c1N=CNOC	.	.	1	.
Cc1ccccc1-c1nnc2c3ccccc3c(C)nn12	-14	-0.49	0	.
SMILES	BB579 growth dn	SDO1 yeast rescue	RAM network inh	Yeast lifespan up
Cc1ccc2c(c1)c1c3n2CCN(C(=O)CN2CCN(C)CC2)C3CCC1 (stereo not drawn)	7	-0.02	-1	-18
Cc1cccc(OC(=O)n2c(=S)oc3cc(Cl)ccc32)c1	-10	-0.67	-2	64*
O=C(CCCC(=O)OCC(Cl)=C(Cl)Cl)Nc1ccc(F)cc1	-6	0.2	-1	-9
Cc1cc(C)c(CN2CCN(Cc3ccc(C)o3)C(CCO)C2)c(-n2cccn2)c1 (stereo not drawn)	.	.	1	.
CC(C)(C)[C@@H]1C=C(C(=O)Nc2ccccc2)O[C@H](OCc2ccc(CO)cc2)C1	.	.	8.5*	.
COc1ccccc1OCc1n[nH]c(=S)n1Cc1ccccc1	.	.	0	.
O=C1C(Nc2ccc(O)cc2)=C/C(=N/S(=O)(=O)c2cccs2)c2ccccc21	.	.	11*	.
Nc1[nH]n2c(=O)cc(-c3ccccc3)nc2c1N=Nc1ccc2c(c1)OCO2	.	.	10*	.
COc1ccc(-c2c(C)n([O-])c3c([n+]2=O)CCCCC3)cc1OC	.	.	2	.

Bioassay records as filed in PubChem BioAssay.
